Assay results taken from ChEMBL document CHEMBL2311266, “Isolation and identification of β-hematin inhibitors from Flacourtia indica as promising antiplasmodial agents” (Eur J Med Chem, 2013).

Experiments:
Plasmodium yoelii = assay: Antimalarial activity against Plasmodium yoelii infected in Swiss mouse assessed as inhibition of beta-hematin formation in plasma after 16 hrs by spectrophotometric analysis; format: functional, organism-based
Procedure, shortened: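 P. yoelii-infected male Swiss mice (15-20 g; 1×10^5 infected RBCs); blood at 50% parasitemia taken in 2.0% citrate, plasma used. Mix: 100 mM sodium acetate pH 5.1, 50 µL plasma, 100 µM hemin, 1–50 µg compound per 1.0 mL; 37 °C 16 h shaking, triplicate. Pellet washed (Tris-SDS, water), dissolved in NaOH, A400; IC50 by non-linear regression.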

[1] = Selectivity index, ratio of CC50 for african green monkey Vero cells to IC50 for Plasmodium falciparum 3D7; format: functional
Procedure, shortened: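 SI = CC50 (Vero, MTT, 72 h) / IC50 against P. falciparum 3D7. […] Read-out SYBR Green I fluorescence (ex 485, em 530 nm), logistic regression, triplicate.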

[2] = Cytotoxicity against african green monkey Vero cells after 72 hrs by MTT assay; format: cell-based; details: chlorocebus sabaeus
Procedure, shortened: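 Vero cells (1 × 10⁴) exposed to serial dilutions of test agents for 72 h; viability read by MTT. Three replicates; CC50 from non-linear regression of dose-response curves.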

Plasmodium falciparum [3] = assay: Antiplasmodial activity against chloroquine-sensitive Plasmodium falciparum 3D7 after 72 hrs by SYBR green assay; format: functional, organism-based; details: 3D7, 72 h
Procedure, shortened: (§1)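 Compounds dissolved in DMSO (5 mg/mL or 10 mM stock), two-fold serial dilutions. Asynchronous culture (>80% rings) at 1.0% cell suspension, 0.8% parasitemia, 72 h at 37 °C under 5% CO₂/air. Lysis buffer with 2× SYBR Green I added, 1 h at 37 °C. Fluorescence read at 485/530 nm. IC50 by logistic regression of dose-response curves, three replicates, chloroquine reference.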

Plasmodium falciparum [4] = assay: Antiplasmodial activity against chloroquine-resistant Plasmodium falciparum K1 after 72 hrs by SYBR green assay; format: functional, organism-based; details: K1, 72 h; procedure, shortened: as §1
[5] = Inhibition of H2O2-induced hemin degradation at 20 uM incubated for 10 mins prior to H2O2-induction measured after 30 mins by spectrophotometric analysis relative to control

Structure (SMILES) | IC50 (Plasmodium yoelii) [µM] | Ratio CC50/IC50 [1] | CC50 at 72 h [2] [µM] | IC50 (Plasmodium falciparum [3]) [µM] | IC50 (Plasmodium falciparum [4]) [µM] | inhibition [5] [%]
O=C(OC[C@H]1O[C@@H](Oc2ccc(O)cc2CO)[C@H](O)[C@@H](O)[C@@H]1O)c1ccccc1 [POLIOTHYRSOSIDE] | > 50 | 16.8 | 136 | 8.1 | > 25 | 
CCN(CC)CCCC(C)Nc1ccnc2cc(Cl)ccc12 (stereo not given) [CHLOROQUINE] | 7.7 |  | 126 |  |  | 53.5
O=C1C[C@@H](c2ccc(O)c(O)c2)c2c(O)cc3c(c2O1)C[C@H](O)[C@@H](c1ccc(O)c(O)c1)O3 | 10.1 | 181.8 | 200 | 1.1 | > 5 | 23
COc1cc(-c2cc(=O)c3c(O)cc(O[C@@H]4O[C@H](CO)[C@@H](O)[C@H](O)[C@H]4O)cc3o2)ccc1O | > 50 | 45.4 | 200 | 4.4 | > 5 | 
O=c1cc2c3c(cc4c(c3o1)C[C@H](O)[C@@H](c1ccc(O)c(O)c1)O4)Oc1cc(O)c(O)cc1-2 [MURURIN A] | 8.3 | 48.7 | 58.5 | 1.2 | 1.3 | 37.5
O=C(O[C@H]1[C@H](Oc2ccc(O)cc2COC(=O)[C@@]2(O)[C@H](O)C=CC(=O)[C@@H]2O)O[C@H](CO)[C@@H](O)[C@@H]1O)c1ccccc1 | > 50 | 17.6 | 77.3 | 4.4 | > 5 | 
O=C(OC[C@H]1O[C@@H](Oc2ccc(O)cc2COC(=O)[C@@]2(O)[C@H](O)C=CC(=O)[C@@H]2O)[C@H](O)[C@@H](O)[C@@H]1O)c1ccccc1 | > 50 | 32.9 | 118 | 3.6 | > 5 | 
